MrgX1 agonist: agonists of human MrgX1 receptor, primary screen, HEK293 cells, Fluo-4 calcium flux; Mas-related G-protein coupled receptor member X1 (Homo sapiens), Q96LB2; Fluo-4 calcium fluorescence, agonist mode; stronger effect = higher value; B-score at 10 µM; 310,000 tested, 0.44% active; AID 588627, 2011;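 active = calcium response B-score plate-corrected fluorescence ratio at least 3 library SD, with starting fluorescence B-score inside 5 SD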
Target sequence (Q96LB2 whole entry, looked up): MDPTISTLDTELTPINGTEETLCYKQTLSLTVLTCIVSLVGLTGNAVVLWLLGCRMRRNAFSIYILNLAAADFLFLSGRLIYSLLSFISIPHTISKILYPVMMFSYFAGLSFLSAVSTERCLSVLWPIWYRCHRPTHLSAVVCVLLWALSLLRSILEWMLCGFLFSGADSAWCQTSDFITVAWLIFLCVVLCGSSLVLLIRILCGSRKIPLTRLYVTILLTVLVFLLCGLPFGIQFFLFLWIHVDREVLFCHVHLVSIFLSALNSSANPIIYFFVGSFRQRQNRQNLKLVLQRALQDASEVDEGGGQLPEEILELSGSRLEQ
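System: HEK293 cells stably expressing human MrgX1 receptor; Dosing: test compound in the initial addition of three; Schedule: overnight plating, then 30 min 37 °C plus 30 min room-temperature dye loading; Detection: kinetic calcium dye fluorescence, Fluo-4 NW; Controls: per-plate positive and negative controls for Z′ factor.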
RGS4 block: RGS4 inhibitors, primary screen, cell-based, HEK293 M3R inducible RGS4, calcium flux. Regulator of G-protein signaling 4 (Homo sapiens), P49798. B-score at 10 µM. 310,000 tested, 0.45% active. Fluo-4 calcium flux; stronger effect = higher value; triggered by carbachol at its EC20;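 active = B-score, a plate-corrected calcium signal, over three deviations above library mean, with baseline fluorescence within five deviations of library mean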;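 also: RGS4 expression induced by doxycycline in cells with stable M3 receptor; B-score is computed from the integrated fluorescence ratio over baseline after carbachol; higher B-score means a larger calcium signal and so more RGS4 inhibition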
Target sequence (P49798 whole entry, looked up): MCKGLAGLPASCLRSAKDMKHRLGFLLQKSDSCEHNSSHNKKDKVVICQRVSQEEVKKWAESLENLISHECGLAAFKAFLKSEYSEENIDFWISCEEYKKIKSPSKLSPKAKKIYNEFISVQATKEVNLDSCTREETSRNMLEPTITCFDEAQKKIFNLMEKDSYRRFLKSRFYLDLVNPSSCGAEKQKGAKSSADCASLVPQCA
Hep lipid drop: inhibitors of hepatocyte lipid droplet formation, primary screen, imaging, high-throughput imaging, BODIPY stain | AML12 mouse hepatocytes, oleate lipid droplets | inhibition, % at 6.5 µM | 240,000 tested, 0.4% active;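 active = lipid droplet intensity inhibited by at least 50%, with more than 500 cells counted; inconclusive = wells with under 300 cells, treated as cytotoxic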
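Test system: AML12 mouse liver cells; schedule: overnight exposure; technique: high-content imaging of BODIPY-stained droplets and DAPI nuclei; read-out: % inhibition of corrected integrated BODIPY droplet signal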
MrgX1 antagonist: antagonists of human MrgX1 receptor, primary screen, HEK293 cells, Fluo-4 calcium flux; Mas-related G-protein coupled receptor member X1 (Homo sapiens), Q96LB2; BAM8-22 antagonism; stronger effect = lower value; B-score at 10 µM; 310,000 tested, 1.3% active;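 active = calcium-response B-score plate-corrected more than 3 library SD below zero, starting fluorescence within 5 deviations, no agonist response on first addition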;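 also: peak minus trough fluorescence over baseline after final BAM8-22 challenge near maximal dose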
MrgX1 allo act: positive allosteric modulators of MrgX1, primary screen, HEK293 cells, Fluo-4 calcium flux. Mas-related G-protein coupled receptor member X1 (Homo sapiens), Q96LB2. FDSS; stronger effect = higher value. AID 588675, 2011. B-score at 10 µM. 310,000 tested, 0.63% active;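 active = plate-corrected calcium response at least 3 library SD above typical, normal starting fluorescence, not activating the receptor alone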;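 also: compound read alongside a low EC10 to EC30 dose of BAM8-22 agonist; peak minus trough fluorescence over baseline measured at the second addition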
RGS4 act: RGS4 potentiators or activators, primary screen, cell-based, HEK293 M3R inducible RGS4, calcium flux | carbachol calcium flux Fluo4; stronger effect = lower value | B-score at 10 µM | 310,000 tested, 0.92% active;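 active = B-score of the integrated calcium signal more than 4 SD below the library mean, with starting fluorescence not abnormally high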;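 also: negative B-score means reduced calcium response which marks RGS4 activation or potentiation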
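Reagent: ECmax carbachol challenge; Test system: M3R-expressing HEK293 line, RGS4 induced by doxycycline; Schedule: overnight RGS4 induction, 30 min dye load 37 °C, 20 min compound RT; Detection: calcium dye Fluo4 fluorescence; Read-out: Agonist-evoked peak-minus-minimum fluorescence over baseline, integrated ratio, B score.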
Numbers stand for hits; . = inactive; ? = inconclusive; / = no result shown. Compounds with a hit are over-represented: about 3.8% of the library has one in this group of screens.

SMILES	MrgX1 agonist	RGS4 block	Hep lipid drop	MrgX1 antagonist	MrgX1 allo act	RGS4 act
CCN1CCN(S(=O)(=O)CC2(C)C3CCC2(C)C(=O)C3Br)CC1 (configuration not stated)	.	.	.	.	.	.
CC1(C)CC(=O)C(C=Nc2ccccc2Sc2ccccc2)=C(O)C1	.	.	.	.	.	-8.8
O=c1c2ccccc2nc(/C=C/c2c[nH]c3ccccc23)n1CCO	.	.	.	.	.	-7.4
CCOC(=O)c1nn(-c2ccc(Cl)cc2Cl)c(=N)c(C#N)c1C	.	.	.	-7.5	.	.
O=C(NNS(=O)(=O)c1ccc(F)cc1)C1CCN(Cc2cccc(F)c2)CC1	.	.	.	.	.	-7.3
CCn1nc(CC(=O)Nc2ccc(-n3cnnn3)c(OC)c2)c2ccccc2c1=O	.	.	/	-5.2	.	.
COc1cccc(C(=O)NC(Cc2ccccc2)c2ccc3c(c2)OCCCO3)c1 (configuration not stated)	.	.	.	.	.	.
Cc1ccc2cc(C3CC(c4ccco4)=NN3S(=O)(=O)c3ccccc3)c(Cl)nc2c1 (configuration not stated)	38	.	.	.	.	.
C(=N\Nc1nc(-c2ccccc2)cs1)/c1ccco1	.	.	.	-6.7	.	.
CCN(C(=O)CN1C(=O)COc2ccc(S(=O)(=O)N3CCCCCC3)cc21)c1cccc(C)c1	38	.	.	.	.	.
N#C/C(=C\C=C\c1ccccc1[N+](=O)[O-])C(=O)NC1CCCCC1	.	.	.	.	14	.
N#CC1=C(N)Oc2cc(N)ccc2C1c1ccc(Cl)cc1 (configuration not stated)	.	.	.	.	.	.
COc1ccccc1NC(=O)N1CCCC1	.	.	.	.	.	.
COc1cc(/C=C2/C(=N)N3C(=NC2=O)SN=C3S(C)(=O)=O)ccc1OS(=O)(=O)c1ccccc1	.	.	.	.	28	.
Cc1ccc(S(=O)(=O)Oc2ccccc2/C=C2/SC(=O)NC2=O)cc1	27	.	.	.	.	.
Cc1cc(-c2ccc(S(=O)(=O)N(C)Cc3ccccc3)cc2)on1	.	.	.	.	.	.
N#Cc1c(-n2cccc2/C=N/O)sc2c1CCCC2	32	.	/	.	.	.
O=C(CN1C(=O)NC2(CCCC2)C1=O)N1CCN(c2cccc(C(F)(F)F)c2)CC1	.	.	/	.	.	.
CCOC(=O)C1CCCN(S(=O)(=O)c2ccc(S(=O)(=O)N3CCCC3)cc2)C1 (configuration not stated)	.	.	/	-5.3	.	.
C=CCN1C(=O)C(CC(=O)Nc2ccc(OCCC)cc2)N(CCCN2CCN(Cc3ccccc3)CC2)C1=S (configuration not stated)	.	.	.	.	9.4	.
O=C(C[n+]1cc(-c2ccc(Cl)cc2)n2c1CCC2)N1c2ccccc2Sc2ccccc21	.	.	.	.	.	-7.6
O=C(/C=C/c1cc(Br)ccc1O)c1ccco1	38.9	.	.	.	.	.
Cc1cc(C)cc(N2CCCn3c2nc2c3c(=O)[nH]c(=O)n2C)c1	.	.	/	.	.	.
Cc1cc(Br)ccc1NC(=S)NCCc1ccccc1	.	.	.	.	.	.
COc1ccc(C(CNC(=O)COc2ccc(Cl)c(C)c2)N2CCCCC2)cc1 (configuration not stated)	.	.	.	.	.	.
SMILES	MrgX1 agonist	RGS4 block	Hep lipid drop	MrgX1 antagonist	MrgX1 allo act	RGS4 act
COc1ccc(NS(=O)(=O)c2ccc(O)c(NC(=O)c3ccc(S(=O)(=O)N4CCCCCC4)cc3)c2)cc1	.	.	.	.	.	-7.8
CSc1nc(N)n2nc(-c3ccccc3)cc2n1	.	.	.	.	.	.
Cc1cccc(C)c1OCc1cc(C(=O)N(C)CCc2ccccn2)no1	.	.	.	.	.	.
Cc1c(N=Cc2ccc(O)c(Br)c2)cccc1[N+](=O)[O-]	.	.	.	.	.	.
COc1cccc(OCCCCN2CCCCC2)c1	.	.	.	.	.	.
O=C(Cc1cccs1)NCCS(=O)(=O)N1CCN(c2ccccc2F)CC1	.	.	/	.	.	.
CC1Nc2ncnc(N3CCc4ccccc4C3)c2N(Cc2ccc(Br)cc2)C1=O (configuration not stated)	.	.	/	.	.	-9
COC1=C(Nc2ccc(C)cc2)C(=O)c2ccccc2C1=O	.	.	.	.	17	.
Cc1ccc(-c2nc3ccc(Cl)cc3c(=O)n2O)cc1	37	.	.	.	.	.
O=C(c1ccccc1F)N(Cc1nc2ccccc2c(=O)[nH]1)C1CCCC1	.	.	.	.	.	.
CCC1CCCCN1S(=O)(=O)c1ccc([N+](=O)[O-])cc1 (configuration not stated)	.	.	.	.	.	-7.4
O=C(Nc1ncn[nH]1)c1cccc(S(=O)(=O)N2CCOCC2)c1	.	.	.	.	.	.
COc1ccc(N=c2ssnc2Cl)cc1	27.4	.	.	.	.	.
COc1cc(/C=C2\C(=N)N3N=C(S(C)(=O)=O)SC3=NC2=O)ccc1OC(=O)c1cccs1	.	.	.	.	8.2	.
COc1ccccc1NC(=O)c1cc2ccccc2o/c1=N\O	.	11	/	.	.	.
CCCCN(C(=O)CSCc1c(C)noc1C)c1c(N)n(CCCC)c(=O)[nH]c1=O	.	.	/	.	.	.
COCCN1C(=O)N[C@@H](c2cccs2)C(C(C)=O)=C1C	.	.	/	.	.	.
O=C(CSc1nnc(NC(=O)C2CC(=O)N(c3ccccc3)C2)s1)NCc1ccco1 (configuration not stated)	.	.	.	.	.	.
CCCC(=O)C1=C(O)C(C(=O)OC)C(C)(C)CC1=Nc1cccc2ccccc12 (configuration not stated)	.	.	.	.	8.1	.
Cc1c(C(=O)N2CCC[C@H]2CO)oc2c(F)cccc12	.	.	.	.	.	.
CN(CCOc1ccccc1)S(=O)(=O)c1ccc2oc3ccccc3c2c1	.	.	/	.	.	.
CCN(CC(=O)Nc1cccc(C(C)=O)c1)S(=O)(=O)c1ccc(C)cc1	.	.	.	.	.	.
CC1CCCCN1S(=O)(=O)c1ccc([N+](=O)[O-])cc1 (configuration not stated)	.	.	.	.	.	.
S=C(Nc1ccc(N2CCOCC2)cc1)Nc1ccc2nc(-c3ccco3)c(-c3ccco3)nc2c1	.	.	.	.	.	-7
